This is an account of results in ChEMBL document CHEMBL1138802, “New water-soluble sulfonylphosphoramidic acid derivatives of the COX-2 selective inhibitor cimicoxib. A novel approach to sulfonamide prodrugs” (J Med Chem, 2004).

Data set [1] in a line: Clearance after i.v. administration of 2 mg/kg to Dogs. Set-up: dose 2 mg/kg, route intravenous. In kind it is ADME, organism-based, Canis lupus familiaris. The following applies: dog, in vivo, iv. A digest of the protocol:
(§1)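 Dogs received the parent sulfonamide iv at 2 mg/kg as a suspension. Parameters (t1/2, AUC/dose in ng h/mL, Cl in mL/h/kg, Vd in mL/kg) were derived from its plasma levels and reported as mean ± deviation.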

Data set [2] has as its target T1, Prostaglandin G/H synthase 2 (Rattus norvegicus) (UniProt P35355).
T1 sequence (whole entry): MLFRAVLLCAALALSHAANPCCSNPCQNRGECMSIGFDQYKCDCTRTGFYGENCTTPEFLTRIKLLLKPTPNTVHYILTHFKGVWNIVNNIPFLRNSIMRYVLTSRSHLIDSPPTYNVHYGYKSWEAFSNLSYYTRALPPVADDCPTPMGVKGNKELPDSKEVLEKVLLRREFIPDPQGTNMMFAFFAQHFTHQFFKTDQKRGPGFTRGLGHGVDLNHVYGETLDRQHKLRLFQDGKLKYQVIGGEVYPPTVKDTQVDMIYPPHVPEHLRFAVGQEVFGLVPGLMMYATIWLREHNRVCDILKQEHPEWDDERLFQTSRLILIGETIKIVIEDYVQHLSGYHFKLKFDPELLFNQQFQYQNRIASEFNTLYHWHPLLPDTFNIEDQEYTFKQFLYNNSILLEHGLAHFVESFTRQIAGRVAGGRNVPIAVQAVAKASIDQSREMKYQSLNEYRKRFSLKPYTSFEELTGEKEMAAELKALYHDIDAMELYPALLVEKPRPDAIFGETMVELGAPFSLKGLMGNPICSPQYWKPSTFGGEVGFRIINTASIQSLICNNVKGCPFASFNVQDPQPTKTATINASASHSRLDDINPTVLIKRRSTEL
The data set can be described thus: Percentage inhibition of rat carrageenan-induced paw edema after iv administration at 3 mg/kg. The class given is functional, organism-based. More on the design: dose 3 mg/kg. The gist of the method:
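Male Sprague–Dawley rats (150–175 g) were dosed iv at 3 mg/kg in PBS (1 mL/kg) 10 min before intraplantar injection of 0.1 mL 1% λ-carrageenan into the hindpaw. Paw volume was measured by water-displacement plethysmometry before and 1, 2, 3 and 4 h after treatment. % inhibition was calculated from the AUC of treated versus control animals.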
On the technique in general: Carrageenan injected into the paw causes an acute inflammation.

A short description of data set [3]: Area under curve after i.v. administration of 2 mg/kg to Dogs. In kind it is ADME, organism-based, Canis lupus familiaris. Set-up: dose 2 mg/kg, route intravenous. The following applies: dog, in vivo, iv. A digest of the protocol: as §1
The nature of data set [4]: Half life after i.v. administration of 2 mg/kg to Dogs. The following applies: dog, in vivo, iv. Set-up: dose 2 mg/kg, route intravenous. In kind it is ADME, organism-based, Canis lupus familiaris. The gist of the method:
as §1

The nature of data set [5]: Volume of distribution after i.v. administration of 2 mg/kg to Dogs. The note with it: dog, in vivo, iv. The class given is ADME, organism-based, Canis lupus familiaris. Set-up: dose 2 mg/kg, route intravenous. The gist of the method:
as §1

Data set [6] is described as follows: Area under curve after i.v. administration of 1 mg/kg to Dogs. In kind it is ADME, organism-based, Canis lupus familiaris. Set-up: dose 1 mg/kg, route intravenous. The following applies: dog, in vivo, iv. A digest of the protocol: (§2)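 Dogs received the water-soluble phosphoramidic acid prodrug iv at 1 mg/kg as a solution. Parameters (t1/2, AUC/dose in ng h/mL, Cl in mL/h/kg, Vd in mL/kg) were derived from plasma levels of the released parent sulfonamide and reported as mean ± deviation.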

Data set [7] is described as follows: Clearance after i.v. administration of 1 mg/kg to Dogs. The class given is ADME, organism-based, Canis lupus familiaris. More on the design: dose 1 mg/kg, route intravenous. The following applies: dog, in vivo, iv. The gist of the method: as §2
A short description of data set [8]: Volume of distribution after i.v. administration of 1 mg/kg to Dogs. The note with it: dog, in vivo, iv. Set-up: dose 1 mg/kg, route intravenous. The class given is ADME, organism-based, Canis lupus familiaris. The gist of the method: as §2

With `COc1ccc(-c2c(Cl)ncn2-c2ccc(S(N)(=O)=O)cc2)cc1F` [CIMICOXIB], in data set [1], the clearance was 4.87 mL/min/kg. In data set [2], this molecule returned an inhibition of 34.8%. In data set [3], the AUC/dose amounted to 3253.4 ng·h/mL. The half-life in data set [4] is 5 h. Further, the Vd in data set [5] turned out to be 2.12 L/kg.
As to `CCC(=O)NS(=O)(=O)c1ccc(-c2c(-c3ccccc3)noc2C)cc1`, the inhibition in data set [2] turned out to be 32.6%.
`COc1ccc(-c2c(Cl)ncn2-c2ccc(S(=O)(=O)NP(=O)(O)O)cc2)cc1F` had an inhibition in data set [2] of 34.8%. In addition, the AUC/dose in data set [6] was 3641.1 ng·h/mL. Also, the half-life in data set [4] was 4.9 h. Moreover, the clearance in data set [7] is 4.55 mL/min/kg. In data set [8], this molecule yielded a volume of distribution (Vd) of 1.86 L/kg.

As a reminder, the clearance is a measure of how efficiently the substance is removed, as volume per time. A higher clearance goes with efficient removal. What is called inhibition is the share of the control response that was lost under treatment. Read a high inhibition as a response far below the control. Usually half-life stands for the time in which the quantity being followed falls by half. A high value points to slow loss. By Vd is commonly meant a proportionality between amount in the body and measured concentration, not a real space. A higher Vd goes with wide distribution into tissue.
